L major viab: Leishmania major promastigote growth inhibition, primary screen | AID 1063, 2008 | Leishmania major promastigotes, resazurin fluorescence viability | inhibition, % at 10 µM | hit rate 9% among 200,000; in the data active = inhibition above about 50%;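 also: promastigotes grown with compound for 44 hours at 28 °C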
CHOP inh: inhibitors of CHOP promoter induction, primary screen, cell-based, unfolded protein response, luciferase reporter; CHO-K1 CHOP-promoter luciferase, tunicamycin-induced, 15-18 h; inhibition, % at 10 µM; hit rate 3.8% among 220,000;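 active = compounds that reduced the stress-induced luciferase reporter signal by more than about 70% of percent inhibition, limit read from the data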
XBP1 UPR activ: activators of adaptive XBP1 UPR arm, primary screen, cell-based, CHO-XBP1 luciferase reporter, luminescence, uHTS; IRE1-XBP1 UPR activation; percent of tunicamycin response, DMSO as zero; activation, % at 20 µM; hit rate 0.33% among 330,000; AID 463104, 2010;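 active = versus positive control, 20 µM dose yields 30% or more activation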
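Test system: CHO-XBP1 luciferase reporter cells | Buffer or medium: Serum-containing F12 medium, 10% FBS | Schedule: 6 h compound exposure at 37 °C, 5% CO2 | Detection: Steady-Glo luciferase glow luminescence, 10 min after reagent addition | Read-out basis: Activation, % of tunicamycin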
T cruzi repl: inhibitors of intracellular T. cruzi growth, primary screen, luminescence, NIH3T3 host cells | T. cruzi beta-gal in NIH3T3, 90 h | inhibition, % (no concentration beside the values) | hit rate 1.4% among 300,000;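 active = mean inhibition across valid replicates above about 55%, limit read from the data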;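 also: signal also drops with host cell toxicity which is not excluded here; higher percent means less beta-gal luminescence so fewer parasites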
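Assay system: NIH/3T3 fibroblasts plus reporter T. cruzi. Amount: NIH/3T3 cells, 5,000 per well. Buffer or medium: DMEM, 2% fetal bovine serum. Doses: compound pinned at 50 nL/well, DMSO. Schedule: ≥90 h infection period, 3 h prior cell attachment. Signal: luminescent β-galactosidase signal after 60 min lysis. Read-out: parasite load inhibition, %.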
UPR CHOP act: activators of apoptotic CHOP UPR arm, primary screen, cell-based, CHO-CHOP luciferase reporter, luminescence, uHTS; activation, % at 10 µM; AID 449763, 2010; UPR activation; percent of tunicamycin response over DMSO baseline; hit rate 0.34% among 330,000;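 active = at 10 µM dose, activation of 40% or more, normalized to positive control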
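Material: CHO-CHOP cells, stable luciferase reporter of PERK-eIF2a-CHOP signalling; quantity: 500 reporter cells seeded per well; buffer or medium: F12 medium containing 10% fetal bovine serum; compound: one dose, 10 µM in 0.5% DMSO; incubation: 6 h compound treatment, 37 °C; measured by: Steady-Glo luciferase luminescence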
Dynein cargo inh: inhibitors of GR-EGFP nuclear translocation, primary screen, dynein cargo transport inhibitor project, imaging, high-content, 3617.4 mouse cells; z-score, hits read low; AID 1381, 2008; test concentration mostly 20 µM; stimulated with dexamethasone, 1 µM; stronger effect = lower value; hit rate 0.47% among 220,000;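 active = plate z-score of nuclear minus cytoplasmic receptor signal below a set negative limit, without overly bright fluorescence or cell loss, cut at about -3.5 in these data, passing the limit was not always enough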;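 also: z-score of nuclear minus cytoplasmic ring GR-EGFP intensity difference per well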
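Medium: Induction medium lacking tetracycline, stripped serum | Probe or stimulus: 1.0 µM final dexamethasone stimulus | Schedule: 48 h induction, then 1 h compound, then 30 min agonist, 37 °C | Signal: Automated 10x imaging of fixed Hoechst-stained cells | Evaluation: Per-cell GR-EGFP intensity, nucleus versus surrounding cytoplasmic ring, well-averaged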
CHOP inh conf: retest of CHOP induction inhibitors, confirmation, cell-based; hit rate 45% among 2,100; shares compounds with CHOP inh; AID 504437, 2011; inhibition, % at 10 µM; CHO-CHOP promoter luciferase reporter, tunicamycin-induced, luminescence;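 active = mean of three repeat readings of reporter signal inhibition above a set limit, cut at about 70% in these data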
Numbers stand for hits; i = inactive; ? = inconclusive; nt = no result given; ! = not active in a repeat. The entries come from a sample that favours hits as a whole.

SMILES	L major viab	CHOP inh	XBP1 UPR activ	T cruzi repl	UPR CHOP act	Dynein cargo inh	CHOP inh conf
CC(C)C(OC(=O)c1oc2ccccc2c1CSC1CCCCC1)C(=O)NC(N)=O (stereo unspecified)	i	i	i	i	i	i	nt
O=P(c1ccccc1)(c1ccccc1)c1cc(S(=O)(=O)O)ccc1O	nt	nt	i	i	i	nt	nt
CC(C)CCNC(=O)C1CCN(c2nc3ccccc3o2)CC1	i	i	i	i	i	i	nt
CCCCN(CCCC)c1ncnc2nc[nH]c12	i	i	i	i	i	i	nt
O=C(N/N=C/C(Br)=C/c1ccccc1)c1cc(-c2ccco2)[nH]n1	i	103.3	i	i	i	i	i
CC(C)COc1ccc(/C(=N/O)c2ccccc2)cc1	i	107.4	i	i	i	i	92.5
CCOC(=O)CN1CCC(c2cc(-c3ccc(Cl)cc3)n[nH]2)CC1	nt	nt	i	i	i	nt	nt
Cc1ncc(CO)c(CNc2ccc(-c3nc4ccccc4[nH]3)cc2)c1O	nt	nt	i	i	i	nt	nt
COc1cc(NS(=O)(=O)c2ccc(NC(=S)NC(=O)c3sc4ccccc4c3Cl)cc2)ncn1	i	99.5	nt	nt	nt	i	i
CCOC(=O)c1sc(NC(=O)Nc2ccccc2F)nc1C	i	101.6	i	i	i	i	i
O=C(Cn1c(C(F)(F)F)nc2ccccc21)N=Nc1c(O)[nH]c2ccc(Br)cc12	i	106	i	i	i	i	116
COc1ccc(-c2nc(NC(=O)Cn3ccc(C(F)(F)F)n3)sc2C)cc1	i	103	i	i	i	i	74
CC1(c2ccc(OC(F)F)cc2)NC(=O)N(/N=C/c2c(O)ccc3ccccc23)C1=O (stereo unspecified)	i	101	i	i	i	i	96
O=C(/C=C/c1ccc(Cl)cc1)NC1CC2CCC1C2 (stereo unspecified)	i	i	i	i	i	i	nt
Cc1nc(N2CCN(c3ccccn3)CC2)c2c(C)c(C(=O)N3CCN(c4cccc(Cl)c4)CC3)sc2n1	nt	nt	i	i	i	nt	nt
Cc1ccc(C)c(OCC(=O)Nc2nonc2NC(=O)COc2cc(C)ccc2C)c1	i	101	i	i	i	i	i
Cc1cc(C)n2nc(C(=O)OCC(=O)NCc3ccc(F)cc3)nc2n1	nt	nt	i	nt	i	nt	nt
Cc1n[nH]c(=O)n1-c1ccc(OCc2ccccc2)cc1	i	i	i	i	i	i	nt
CN1CCN(/N=C/c2ccc(N(c3ccccc3)c3ccccc3)cc2)CC1	i	105.2	i	i	i	i	i
COc1cccc2sc(Nc3nc(-c4cc5ccccc5oc4=O)cs3)nc12	i	i	nt	i	nt	i	nt
CCCCCOc1ccc(/C=c2\sc3nc(=O)c(-c4ccccc4)nn3c2=O)cc1OC	i	i	i	i	i	i	nt
O=C1C=C(c2ccccc2)C(=O)N1Nc1ccccc1	i	107	i	i	i	i	i
CCN(CC)CCCNC(=O)C1c2ccccc2Oc2ccccc21	i	i	i	i	i	i	nt
Cc1ccc(N/C=C/C(=O)c2ccc(C)cc2)cc1	i	i	i	i	i	i	nt
Cc1ccnc(NC(=O)c2sc3ccccc3c2Cl)c1	i	99	i	i	i	i	i
SMILES	L major viab	CHOP inh	XBP1 UPR activ	T cruzi repl	UPR CHOP act	Dynein cargo inh	CHOP inh conf
Cc1ccc2sc(N(CCCN(C)C)C(=O)c3nc4ccccc4s3)nc2c1C	i	104	i	i	i	i	96
CN(C)c1ccc(-c2nc3ccccn3c2/N=C/c2ccc(Br)cc2)cc1	98.8	98.4	i	i	i	i	74.9
Cc1ccc(CNC(=O)c2ccc3c(=O)c(O)c(-c4ccc(C)cc4)[nH]c3c2)cc1	nt	103.0	i	60.3	i	i	i
COc1ccc(C(CNC(=O)c2cccc(S(=O)(=O)Nc3cccc(C)c3)c2)N2CCOCC2)cc1 (stereo unspecified)	nt	nt	i	i	i	nt	nt
CN1CCN(NC(=O)/C=C/c2cccc([N+](=O)[O-])c2)CC1	nt	nt	i	i	i	nt	nt
COc1ccc2nc(NC(=O)C3CCCN(S(=O)(=O)c4cccs4)C3)sc2c1 (stereo unspecified)	i	96	i	i	i	i	i
CC1C(=O)Nc2ccc(S(=O)(=O)N3CCN(c4cccc(C(F)(F)F)c4)CC3)cc2NC1=O (stereo unspecified)	nt	nt	i	i	i	nt	nt
CCCn1c(SCC(=O)Nc2cc(C(=O)O)ccc2C)nc2sc3c(c2c1=O)CCC3	nt	nt	i	nt	i	nt	nt
COc1ccccc1N1CCN(C(c2cccs2)c2nnnn2C2CCCC2)CC1 (stereo unspecified)	i	i	i	i	i	i	nt
CCNC(=O)NC(=O)C(C)OC(=O)c1oc2ccccc2c1CSC1CCCCC1 (stereo unspecified)	72	99	i	i	i	i	i
Cc1cccc(NC(=O)CCC(=O)Nc2nnc(C(F)(F)F)s2)c1	nt	i	i	i	i	i	nt
CCN(CC)C(=S)Sc1c(-c2ccccc2)c2cc(Cl)ccc2[nH]c1=O	i	97	i	i	i	i	i
CCOC(=O)c1cnc(-n2nc(C)cc2C)nc1NCCc1ccccc1	99	101	i	55	i	i	i
Cc1ccc(NC(=O)c2ccc(C#CC3(O)CCCCC3)cc2)cc1C	i	101	i	?	i	i	106
CCOC(=O)C1=C(N)Oc2c(c(=O)[nH]c3ccccc23)C1c1ccccc1 (stereo unspecified)	i	97	i	i	i	i	i
Cc1cccc(Nc2nc(N)c([N+](=O)[O-])c(NCc3ccccc3)n2)c1	nt	102	i	i	i	i	i
Cc1cc(C2(c3ccc(O)c(C)c3)C(=O)Nc3ccccc32)ccc1O	93.0	105.4	i	i	i	i	119.2
CCCCCCn1c(=O)c(C(=O)N/N=C/c2cccc(F)c2)c(O)c2ccccc21	i	105.1	i	i	i	i	99.7
CC(Sc1nncn1C)C(=O)Nc1ccc2ccccc2c1 (stereo unspecified)	nt	nt	i	nt	i	nt	nt
Cc1cccc2cc3c(nc12)SC(=NCC1CCCO1)N(Cc1ccco1)C3 (stereo unspecified)	i	103	i	i	i	i	i
Cc1nc2c(ccc3nc(NC(=O)c4ccc5c(c4)OCCO5)sc32)s1	63	100	i	57	i	i	i
O=C(Nc1ccccc1)N(Cc1ccccc1)CC(O)C(F)(F)F (stereo unspecified)	i	i	i	i	i	i	nt
CCC1(CC)NC(=O)N(CC(=O)OCC(=O)Nc2ncc(Cl)cc2Cl)C1=O	nt	nt	i	i	i	nt	nt
CC(Cc1cccs1)NC(=O)Nc1ccc(Cl)cc1 (stereo unspecified)	i	i	i	i	i	i	nt
COC(=O)c1sccc1NC(=O)Nc1ccc(F)cc1F	nt	nt	i	i	i	nt	nt
COc1ccccc1NC(=S)N(CCc1ccc(OC)c(OC)c1)Cc1ccccn1	i	i	i	i	i	i	nt

Assay outcomes: PubChem, several laboratories
